The values below come from publication PMC4234452 (Journal of Medicinal Chemistry, 2014).

Bounds are passed on as bounds.

In series [1] the target is T1, Human Transglutaminase 3 (TG3) (Homo sapiens, UniProt Q08188).
T1 sequence (Q08188 2-467 limits assumed): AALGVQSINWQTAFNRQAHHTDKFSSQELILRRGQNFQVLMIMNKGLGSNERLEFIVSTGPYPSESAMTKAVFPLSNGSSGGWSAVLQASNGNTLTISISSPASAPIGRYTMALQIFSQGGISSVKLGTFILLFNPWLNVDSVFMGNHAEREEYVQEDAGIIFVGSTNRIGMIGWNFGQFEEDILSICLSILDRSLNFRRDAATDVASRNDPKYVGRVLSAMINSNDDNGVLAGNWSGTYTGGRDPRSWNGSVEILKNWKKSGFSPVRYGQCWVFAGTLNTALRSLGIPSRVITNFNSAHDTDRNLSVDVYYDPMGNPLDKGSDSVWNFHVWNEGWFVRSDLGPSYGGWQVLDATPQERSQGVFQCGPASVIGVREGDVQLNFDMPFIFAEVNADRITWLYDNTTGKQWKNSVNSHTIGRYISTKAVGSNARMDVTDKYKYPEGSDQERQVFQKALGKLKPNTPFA
T1 sequence (Q08188 468-693 partner limits assumed): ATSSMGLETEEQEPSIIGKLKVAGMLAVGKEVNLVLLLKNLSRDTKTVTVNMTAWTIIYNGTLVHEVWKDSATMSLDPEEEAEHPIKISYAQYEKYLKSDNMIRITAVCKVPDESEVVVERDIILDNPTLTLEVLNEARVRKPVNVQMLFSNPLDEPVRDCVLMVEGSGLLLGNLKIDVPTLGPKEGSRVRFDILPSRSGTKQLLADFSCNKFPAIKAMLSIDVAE
The series can be described thus: GDH-coupled transglutaminase assay, TG3. Format: biochemical. Conditions: irreversible inhibition model, substrate ZQS.

Another series has as its target T2, murine TG2 (mTG2) (Mus musculus, UniProt P21981).
T2 sequence (P21981 1-686): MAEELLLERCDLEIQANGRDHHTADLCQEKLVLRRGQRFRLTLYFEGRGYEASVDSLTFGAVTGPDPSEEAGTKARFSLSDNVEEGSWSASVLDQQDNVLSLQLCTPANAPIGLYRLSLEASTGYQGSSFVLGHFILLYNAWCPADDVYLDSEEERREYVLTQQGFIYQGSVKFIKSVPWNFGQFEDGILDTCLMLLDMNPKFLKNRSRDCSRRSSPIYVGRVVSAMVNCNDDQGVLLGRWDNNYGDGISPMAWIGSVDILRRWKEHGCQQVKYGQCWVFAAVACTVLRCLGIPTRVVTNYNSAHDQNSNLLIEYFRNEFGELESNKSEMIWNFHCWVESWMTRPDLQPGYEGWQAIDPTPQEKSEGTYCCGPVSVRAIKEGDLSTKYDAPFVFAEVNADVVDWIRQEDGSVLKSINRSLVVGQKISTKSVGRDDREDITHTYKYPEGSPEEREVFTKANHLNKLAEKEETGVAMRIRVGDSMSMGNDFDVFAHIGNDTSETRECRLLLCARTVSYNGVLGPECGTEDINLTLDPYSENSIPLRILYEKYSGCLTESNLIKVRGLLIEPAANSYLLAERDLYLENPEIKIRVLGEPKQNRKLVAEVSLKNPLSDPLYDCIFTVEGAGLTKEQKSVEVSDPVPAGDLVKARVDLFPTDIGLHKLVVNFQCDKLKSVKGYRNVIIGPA
Kind of series: GDH-coupled transglutaminase assay, murine TG2. It is filed as biochemical. Conditions: irreversible inhibition model, substrate ZQG.

A short description of series [2]: Plasma concentrations after pooled oral dosing to mice. Format: in vivo. The following applies: 50 mg/kg. Put shortly: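 Test compounds given as mixtures by oral gavage (10 μL/g) at 50 mg/kg of each constituent to cohorts of five male CD-1 mice, 6−8 weeks old, fasted about 6 h. Blood was drawn into lithium-heparin tubes from the saphenous vein at 5 and 20 min, and by cardiac puncture at 60 min after CO2 euthanasia. Each compound's plasma concentration was quantified and plotted against time.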

A further series has as its target T3, human TG2 (Homo sapiens, UniProt P21980, V224G).
T3 sequence (P21980 1-687 V224G): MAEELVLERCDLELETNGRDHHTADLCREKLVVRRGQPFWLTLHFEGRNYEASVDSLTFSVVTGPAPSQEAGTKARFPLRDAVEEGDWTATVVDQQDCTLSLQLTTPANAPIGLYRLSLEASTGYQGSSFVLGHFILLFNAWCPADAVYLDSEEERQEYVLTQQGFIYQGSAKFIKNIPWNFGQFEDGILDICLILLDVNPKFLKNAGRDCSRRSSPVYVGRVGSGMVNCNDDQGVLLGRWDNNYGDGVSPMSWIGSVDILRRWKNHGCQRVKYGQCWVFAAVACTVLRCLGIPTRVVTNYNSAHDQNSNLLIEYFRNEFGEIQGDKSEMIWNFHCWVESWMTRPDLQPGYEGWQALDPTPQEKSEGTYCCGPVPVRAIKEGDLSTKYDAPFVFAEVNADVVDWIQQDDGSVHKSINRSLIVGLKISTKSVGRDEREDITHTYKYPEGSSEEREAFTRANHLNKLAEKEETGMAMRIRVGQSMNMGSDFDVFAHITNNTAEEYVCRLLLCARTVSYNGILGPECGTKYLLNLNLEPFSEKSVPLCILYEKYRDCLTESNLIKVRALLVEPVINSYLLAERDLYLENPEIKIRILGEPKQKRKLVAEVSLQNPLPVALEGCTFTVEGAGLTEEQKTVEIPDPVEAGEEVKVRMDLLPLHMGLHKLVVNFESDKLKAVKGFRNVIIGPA
Kind of series: GDH-coupled transglutaminase assay, TG2. It is filed as biochemical.

The next series addresses T4, human TG1 (Homo sapiens, UniProt P22735).
T4 sequence (P22735 63-817): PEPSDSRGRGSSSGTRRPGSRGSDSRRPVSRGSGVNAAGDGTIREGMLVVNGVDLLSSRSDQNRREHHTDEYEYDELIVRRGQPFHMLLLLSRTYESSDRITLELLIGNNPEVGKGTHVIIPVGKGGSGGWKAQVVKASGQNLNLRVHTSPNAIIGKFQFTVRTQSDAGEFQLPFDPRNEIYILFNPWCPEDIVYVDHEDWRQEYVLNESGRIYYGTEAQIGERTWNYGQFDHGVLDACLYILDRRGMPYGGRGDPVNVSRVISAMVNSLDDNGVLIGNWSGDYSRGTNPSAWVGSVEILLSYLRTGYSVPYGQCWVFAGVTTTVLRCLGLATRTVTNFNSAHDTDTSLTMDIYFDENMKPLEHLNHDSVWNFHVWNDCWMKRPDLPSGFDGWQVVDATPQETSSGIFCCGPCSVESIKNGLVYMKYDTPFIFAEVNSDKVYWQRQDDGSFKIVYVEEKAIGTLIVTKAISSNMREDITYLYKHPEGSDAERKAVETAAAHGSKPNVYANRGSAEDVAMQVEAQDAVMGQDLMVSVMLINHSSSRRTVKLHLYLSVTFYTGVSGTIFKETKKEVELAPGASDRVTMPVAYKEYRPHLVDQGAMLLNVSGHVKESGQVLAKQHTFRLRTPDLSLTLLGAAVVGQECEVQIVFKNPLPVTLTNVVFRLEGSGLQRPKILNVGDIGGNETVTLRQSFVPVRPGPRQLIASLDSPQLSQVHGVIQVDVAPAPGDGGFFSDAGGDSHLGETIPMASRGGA
Kind of series: GDH-coupled transglutaminase assay, TG1. Format: biochemical.

For series [3] the following is noted: twice-daily, intraperitoneal, 50 mg/kg, several weeks ref 22; cited from earlier work.
In another series the test system is TG2. Conditions: murine model of hypoxia-induced pulmonary hypertension ref 22; cited from earlier work.

For the compound `O=C(NC[C@@H]1CC(Br)=NO1)[C@@H]1C[C@H](F)CN1C(=O)OCc1cnc2ccccc2c1` [Compound 4b, (2S,4S)-Quinolin-3-ylmethyl 2-((((S)-3-Bromo-4,5-dihydroisoxazol-5-yl)methyl)carbamoyl)-4-fluoropyrrolidine-1-carboxylate], the “kinh/Ki TG3” value in series [1] was under 16.7 M⁻¹ s⁻¹. In addition, the “kinh/Ki mTG2” value on murine TG2 (mTG2) came to 117 M⁻¹ s⁻¹.

Regarding `O=C(N[C@@H]1C[C@@H](C(=O)NC[C@@H]2CC(Br)=NO2)N(C(=O)OCc2cnc3ccccc3c2)C1)c1ccc(O)cc1` [Compound 9d, (2S,4R)-Quinolin-3-ylmethyl 2-((((S)-3-Bromo-4,5-dihydroisoxazol-5-yl)methyl)carbamoyl)-4-(4-hydroxybenzamido)pyrrolidine-1-carboxylate], the “kinh/Ki TG3” value in series [1] is under 16.7 M⁻¹ s⁻¹. In addition, the “kinh/Ki mTG2” value at murine TG2 (mTG2) is 157 M⁻¹ s⁻¹. Besides, the “oral bioavailability / systemic availability (in words)” value in series [2] was “much less bioavailable”.

Turning to `O=C(N[C@@H]1C[C@@H](C(=O)NC[C@@H]2CC(Br)=NO2)N(C(=O)OCc2cnc3ccccc3c2)C1)c1cccnc1` [Compound 9e, (2S,4R)-Quinolin-3-ylmethyl 2-((((S)-3-Bromo-4,5-dihydroisoxazol-5-yl)methyl)carbamoyl)-4-(nicotinamido)pyrrolidine-1-carboxylate], in series [1], the “kinh/Ki TG3” value was under 16.7 M⁻¹ s⁻¹. The “kinh/Ki mTG2” value at murine TG2 (mTG2) came out at 177 M⁻¹ s⁻¹. In addition, the “oral bioavailability / systemic availability (in words)” value in series [2] was “much less bioavailable”.

Regarding `O=C(NC[C@@H]1CC(Br)=NO1)[C@@H]1C[C@@H](c2ccc(O)cc2)CN1C(=O)OCc1cnc2ccccc2c1` [Compound 7e, (2S,4S)-Quinolin-3-ylmethyl 2-((((S)-3-Bromo-4,5-dihydroisoxazol-5-yl)methyl)carbamoyl)-4-(4-hydroxyphenyl)pyrrolidine-1-carboxylate], the “kinh/Ki TG3” value in series [1] is under 16.7 M⁻¹ s⁻¹. The “kinh/Ki mTG2” value at murine TG2 (mTG2) is 645 M⁻¹ s⁻¹. Besides, the “plasma levels, fold lower than that of 4b” value in series [2] is on record as 3–4 fold.

`C#CCOC(=O)N1CCC[C@H]1C(=O)NC[C@@H]1CC(Br)=NO1` [Compound 10b, (S)-Prop-2-yn-1-yl 2-((((S)-3-Bromo-4,5-dihydroisoxazol-5-yl)methyl)carbamoyl)pyrrolidine-1-carboxylate]: the “selectivity for TG2 over TG1” value at human TG2 (from kinh/Ki) is reported as 3 fold.

Regarding `O=C(NC[C@@H]1CC(Br)=NO1)[C@@H]1C[C@@H](c2ccccc2)CN1C(=O)OCc1cnc2ccccc2c1` [Compound 7a, (2S,4S)-Quinolin-3-ylmethyl 2-((((S)-3-Bromo-4,5-dihydroisoxazol-5-yl)methyl)carbamoyl)-4-phenylpyrrolidine-1-carboxylate], the “kinh/Ki TG3” value in series [1] is under 16.7 M⁻¹ s⁻¹. Besides, the “kinh/Ki mTG2” value on murine TG2 (mTG2) was 423 M⁻¹ s⁻¹. The “plasma levels, fold lower than that of 4b” value in series [2] is on record as 3–4 fold.

Regarding `O=C(NC[C@@H]1CC(Br)=NO1)[C@@H]1C[C@@H](O)CN1C(=O)OCc1cnc2ccccc2c1` [Compound 4e, (2S,4R)-Quinolin-3-ylmethyl 2-((((S)-3-Bromo-4,5-dihydroisoxazol-5-yl)methyl)carbamoyl)-4-hydroxypyrrolidine-1-carboxylate], in series [1], the “kinh/Ki TG3” value was under 16.7 M⁻¹ s⁻¹. For the same compound, the “kinh/Ki mTG2” value on murine TG2 (mTG2) was determined as 185 M⁻¹ s⁻¹.

Turning to `O=C(NC[C@@H]1CC(Br)=NO1)[C@@H]1CCCN1C(=O)OCc1cnc2ccccc2c1` [Compound 1, (S)-Quinolin-3-ylmethyl 2-((((S)-3-Bromo-4,5-dihydroisoxazol-5-yl)methyl)carbamoyl)pyrrolidine-1-carboxylate], the “kinh/Ki TG1” value at human TG1 (irreversible inhibition model, substrate ZQS, listed as ERW1041E) was found to be 217 M⁻¹ s⁻¹. In addition, the “kinh/Ki TG3” value in series [1] was under 16.7 M⁻¹ s⁻¹. On human TG2 (irreversible inhibition model, substrate ZQG, listed as ERW1041E), the “kinh/Ki TG2” value stood at 283 M⁻¹ s⁻¹. Besides, the “decrease in potency from ERW1069 to ERW1041E” value at human TG2 (relative to ERW1069) was 3–4 fold. For the same compound, the tolerability entry in series [3] is reported as “well tolerated”. For the same compound, the inhibitory half-life entry in the series on TG2 is given as “about 12 h”. The “kinh/Ki mTG2” value at murine TG2 (mTG2) was found to be 138 M⁻¹ s⁻¹. Moreover, the “peak plasma concentration after oral dosing” value in series [2] was 2 to 3 µg/mL.

In the case of “(2S,4R)-Quinolin-3-ylmethyl 4-(Benzyloxy)-2-((((S)-3-bromo-4,5-dihydroisoxazol-5-yl)methyl)carbamoyl)pyrrolidine-1-carboxylate [Compound 5c]”, the “kinh/Ki TG3” value in series [1] is under 16.7 M⁻¹ s⁻¹. The “kinh/Ki mTG2” value on murine TG2 (mTG2) stood at 258 M⁻¹ s⁻¹.

On to `O=C(NC[C@@H]1CC(Br)=NO1)[C@@H]1CCCN1C(=O)OCc1cnc2ccccc2n1` [Compound 10l, (S)-Quinoxalin-2-ylmethyl 2-((((S)-3-Bromo-4,5-dihydroisoxazol-5-yl)methyl)carbamoyl)pyrrolidine-1-carboxylate], for which the “selectivity for TG1 (over TG2)” value at human TG1 (from kinh/Ki) amounted to 10 fold.
